According to publication PMC11840771 (ACS Omega, 2025):
Like-named read-outs stand apart in the source and are kept apart here.

Assays:
[1] = molecular target: T1, HER2-TK (Homo sapiens, UniProt P04626); test: SPR kinetic analysis of binding to immobilized HER2-TK
[2] = system: SKOV3 (HER2-positive cell); test: MTT cell viability assay, SKOV3; assay type: cell-based, human; settings: read-out: cell inhibition IC50 SKOV3 (HER2-positive cell), 72 h, mean ± SD
How it was run: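 SKOV3 cells grown in DMEM at 37 °C, 5% CO2, seeded at 1 × 10^4 cells/well and left 16 h. Test compound from DMSO stock (final DMSO ≤1%) was added in complete medium, 2-fold dilutions from 100 μM, for 72 h. MTT added for 3 h at 37 °C, formazan dissolved in DMSO, read at 550/590 nm. Triplicate; IC50 by nonlinear regression.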

[3] = molecular target: T1, HER2-TK; test: HER2-TK inhibitory activity assay; assay type: biochemical
[4] = SPR, PBS pH 7.4 with 5% DMSO, mean ± SD

T1 sequence (P04626 676-1255 limits assumed): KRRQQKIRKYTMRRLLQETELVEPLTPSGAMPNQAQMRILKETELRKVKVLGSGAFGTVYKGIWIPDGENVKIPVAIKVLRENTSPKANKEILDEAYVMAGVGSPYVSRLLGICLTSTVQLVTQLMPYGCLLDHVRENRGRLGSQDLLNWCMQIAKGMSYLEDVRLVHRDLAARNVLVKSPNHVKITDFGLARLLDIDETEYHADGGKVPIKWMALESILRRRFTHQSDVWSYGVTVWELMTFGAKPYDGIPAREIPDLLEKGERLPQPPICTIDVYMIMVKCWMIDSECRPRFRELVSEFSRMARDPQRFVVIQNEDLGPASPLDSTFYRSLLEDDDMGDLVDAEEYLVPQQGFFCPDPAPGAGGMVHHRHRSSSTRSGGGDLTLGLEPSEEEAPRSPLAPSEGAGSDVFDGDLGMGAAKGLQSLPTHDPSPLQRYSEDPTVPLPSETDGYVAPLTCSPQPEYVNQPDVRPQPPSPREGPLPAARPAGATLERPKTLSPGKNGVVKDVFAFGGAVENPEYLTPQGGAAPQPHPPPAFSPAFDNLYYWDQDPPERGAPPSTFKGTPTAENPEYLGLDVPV

SMILES | kd [1, 4] | IC50 [2] [µM] | Kd [1] [µM] | IC50 [3] [µM] | ka [1, 4] | kon ([1]; read-out: association rate constant (ka)) [M⁻¹ s⁻¹] | kd ([1]; SPR) | kon ([1]; pH 7.4, read-out: ka) [M⁻¹ s⁻¹]
CN(C)C/C=C/C(=O)Nc1cc2c(Nc3ccc(F)c(Cl)c3)ncnc2cc1O[C@H]1CCOC1 [Afatinib, reference compound] | 9.95 ± 0.16 10^–3/s | 8.4 ± 0.9 | – | – | – | – | – | –
C=C(C)[C@@H]1CCC(C)=C[C@H]1c1c(O)cc(CCCCC)cc1O [CBD, cannabidiol] | 6.33 ± 0.06 10^–3/s | 13.8 ± 1.7 | 6.16 ± 0.25 | 0.038 ± 0.002 | – | – | – | –
CCCCCc1cc(O)c(C/C=C(\C)CCC=C(C)C)c(O)c1 [CBG, cannabigerol] | 3.77 ± 0.02 10^–3/s | 16.6 ± 1 | 17.1 ± 0.8 | 0.0247 ± 0.0026 | 2.21 ± 0.11 10^2/(M·s) | 221 | – | –
CCCCCc1cc(O)c2c(c1)OC(C)(C)c1ccc(C)cc1-2 [CBN, cannabinol] | 3.14 ± 0.09 10^–3/s | – | 26 ± 2.97 | 0.0874 ± 0.0017 | – | – | 3.14 × 10^–3 s^–1 | 122 ± 11
CS(=O)(=O)CCNCc1ccc(-c2ccc3ncnc(Nc4ccc(OCc5cccc(F)c5)c(Cl)c4)c3c2)o1 [Lapatinib, reference compound] | – | 8 ± 1.4 | – | – | – | – | – | –
